# Assay results from ChEMBL document CHEMBL1156980, “Synthesis and biological evaluation of 8-oxoadenine derivatives as toll-like receptor 7 agonists introducing the antedrug concept” (J Med Chem, 2010).
# Active and inactive are the calls of the source. The rule behind the calls is not given here.
# Key:
# Toll-like receptor 7 = target: T1, Toll-like receptor 7 (Homo sapiens, UniProt Q9NYK1); assay: Agonist activity at human TLR7 expressed in HEK293 cells coexpressing pNiFty2-SEAP reporter by reporter gene assay; type: functional, cell-based
# T1 sequence (Q9NYK1 whole entry): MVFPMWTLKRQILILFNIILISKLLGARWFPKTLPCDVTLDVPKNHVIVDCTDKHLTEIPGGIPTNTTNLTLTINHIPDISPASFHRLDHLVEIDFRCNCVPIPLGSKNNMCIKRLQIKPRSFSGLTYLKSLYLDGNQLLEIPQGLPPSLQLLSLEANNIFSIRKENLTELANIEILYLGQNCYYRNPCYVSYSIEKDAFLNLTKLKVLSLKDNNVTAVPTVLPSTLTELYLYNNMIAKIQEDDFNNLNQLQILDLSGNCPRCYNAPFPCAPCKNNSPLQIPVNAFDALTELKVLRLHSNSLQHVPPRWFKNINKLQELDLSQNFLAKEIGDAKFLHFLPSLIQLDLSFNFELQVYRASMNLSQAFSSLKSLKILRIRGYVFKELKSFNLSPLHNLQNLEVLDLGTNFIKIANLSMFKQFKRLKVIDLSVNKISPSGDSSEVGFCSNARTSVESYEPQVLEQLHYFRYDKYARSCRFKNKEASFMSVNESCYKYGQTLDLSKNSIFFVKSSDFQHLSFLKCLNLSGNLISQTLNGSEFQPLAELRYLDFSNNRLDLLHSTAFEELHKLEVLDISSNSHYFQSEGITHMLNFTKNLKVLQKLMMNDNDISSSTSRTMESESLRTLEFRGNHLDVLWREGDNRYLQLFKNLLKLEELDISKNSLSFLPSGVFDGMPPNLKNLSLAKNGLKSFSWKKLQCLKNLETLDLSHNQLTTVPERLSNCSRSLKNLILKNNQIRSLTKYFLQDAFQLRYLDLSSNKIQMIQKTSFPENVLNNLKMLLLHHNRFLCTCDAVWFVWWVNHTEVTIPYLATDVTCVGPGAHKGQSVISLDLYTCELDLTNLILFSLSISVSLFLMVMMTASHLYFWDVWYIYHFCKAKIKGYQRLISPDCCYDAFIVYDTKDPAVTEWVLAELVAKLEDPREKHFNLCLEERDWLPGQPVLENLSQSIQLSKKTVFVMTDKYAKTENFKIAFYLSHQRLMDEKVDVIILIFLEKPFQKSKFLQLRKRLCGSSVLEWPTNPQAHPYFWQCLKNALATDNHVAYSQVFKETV
# In short: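 HEK293 cells stably transfected with human TLR7 and an NF-kB-driven SEAP reporter; agonist activity read as reporter output and expressed as EC50.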
# [1] = Half life in human plasma by […] analysis
# PBMC [2] = assay: Induction of type 1 IFN secretion in human PBMC at 3 nM after 18 hrs by ELISA; type: cell-based; settings: 0.003 µM
# [3] = Half life in rat plasma by […] analysis; type: ADME, cell-free
# PBMC [4] = assay: Induction of type 1 IFN secretion in human PBMC at 300 nM after 18 hrs by ELISA; type: cell-based; settings: 0.3 µM
# Toll-like receptor 8 = target: T2, Toll-like receptor 8 (Homo sapiens, UniProt Q9NR97); assay: Agonist activity at TLR8; type: functional
# T2 sequence (Q9NR97 whole entry): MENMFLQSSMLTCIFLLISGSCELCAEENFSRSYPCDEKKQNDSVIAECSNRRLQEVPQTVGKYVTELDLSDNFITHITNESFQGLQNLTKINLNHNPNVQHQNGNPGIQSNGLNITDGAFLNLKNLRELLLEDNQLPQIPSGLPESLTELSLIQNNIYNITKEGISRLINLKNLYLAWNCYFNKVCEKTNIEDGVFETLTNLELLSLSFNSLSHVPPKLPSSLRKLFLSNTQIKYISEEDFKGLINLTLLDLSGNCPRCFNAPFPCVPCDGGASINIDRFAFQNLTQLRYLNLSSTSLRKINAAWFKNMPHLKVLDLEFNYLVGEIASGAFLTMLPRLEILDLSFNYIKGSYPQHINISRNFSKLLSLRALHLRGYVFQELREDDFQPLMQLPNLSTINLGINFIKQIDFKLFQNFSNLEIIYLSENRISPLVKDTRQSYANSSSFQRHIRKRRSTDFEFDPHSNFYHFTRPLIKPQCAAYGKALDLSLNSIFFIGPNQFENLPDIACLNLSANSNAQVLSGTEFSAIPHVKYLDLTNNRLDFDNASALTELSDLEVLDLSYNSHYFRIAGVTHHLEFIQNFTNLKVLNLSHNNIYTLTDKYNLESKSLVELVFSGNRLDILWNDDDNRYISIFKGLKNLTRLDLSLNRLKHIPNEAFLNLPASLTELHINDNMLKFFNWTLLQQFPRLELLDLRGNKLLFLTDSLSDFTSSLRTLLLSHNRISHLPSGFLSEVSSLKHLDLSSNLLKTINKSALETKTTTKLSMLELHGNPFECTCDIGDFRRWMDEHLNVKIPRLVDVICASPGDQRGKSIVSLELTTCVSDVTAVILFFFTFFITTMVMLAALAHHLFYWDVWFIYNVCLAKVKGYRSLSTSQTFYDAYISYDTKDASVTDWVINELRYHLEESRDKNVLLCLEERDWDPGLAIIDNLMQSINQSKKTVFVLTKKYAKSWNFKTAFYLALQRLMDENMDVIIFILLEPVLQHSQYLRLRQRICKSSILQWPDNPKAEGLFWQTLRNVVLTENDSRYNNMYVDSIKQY
# Rattus norvegicus [5] = assay: Antiinflammatory activity in ovalbumin and […] hydroxide adjuvant-sensitized intratracheally dosed Brown Norway rat assessed as inhibition of allergen-induced eosinophils influx administered 2 hrs before allergen challenge measured after 24 hrs; type: functional, organism-based
# PBMC [6] = assay: Induction of type 1 IFN secretion in human PBMC at 10 nM after 18 hrs by ELISA; type: cell-based; settings: 0.01 µM
# PBMC [7] = assay: Induction of type 1 IFN secretion in human PBMC at 30 nM after 18 hrs by ELISA; type: cell-based; settings: 0.03 µM
# PBMC [8] = assay: Induction of type 1 IFN secretion in human PBMC at 100 nM after 18 hrs by ELISA; type: cell-based; settings: 0.1 µM
# PBMC [9] = assay: Induction of type 1 IFN secretion in human PBMC at 1000 nM after 18 hrs by ELISA; type: cell-based; settings: 1 µM
# PBMC [10] = assay: Induction of type 1 IFN secretion in human PBMC at 10000 nM after 18 hrs by ELISA; type: cell-based; settings: 10 µM
# In short: (§1)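 Human peripheral blood mononuclear cells incubated with compound; IFN in culture supernatants quantified by human ELISA.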
# PBMC [11] = assay: Induction of type 1 IFN secretion in human PBMC at 3000 nM after 18 hrs by ELISA; type: cell-based; settings: 3 µM; in short: as §1
# Rattus norvegicus [12] = assay: Antiinflammatory activity in ovalbumin and […] hydroxide adjuvant-sensitized Brown Norway rat assessed as inhibition of allergen-induced eosinophils influx at 1 mg/kg, intratracheally administered 2 hrs before allergen challenge measured after 24 hrs; type: functional, organism-based; parameters: dose 1 mg/kg
# Rattus norvegicus [13] = assay: Induction of IFN secretion in Brown Norway rat plasma at up to 10 mg/kg, intratracheally measured after 2 to 24 hrs by CPE reduction assay; type: organism-based; parameters: dose 10 mg/kg, route endotracheal; settings: in vivo, inhaled_or_intranasal
# Rattus norvegicus [14] = assay: Induction of IFN secretion in Brown Norway rat plasma at 0.1 mg/kg, intratracheally measured after 2 to 24 hrs by CPE reduction assay; type: organism-based; parameters: dose 0.1 mg/kg, route endotracheal; settings: in vivo, inhaled_or_intranasal
EC50 (Toll-like receptor 7),half-life [1],SMILES,other results
0.0501 µM,2.6 min,CCCCOc1nc(N)c2[nH]c(=O)n(Cc3cccc(CC(=O)OC)c3)c2n1,Activity (PBMC [2]): < 1.25 nM; half-life [3]: < 0.04 min; Activity (PBMC [4]): 8.37 nM; EC50 (Toll-like receptor 8): > 10 µM; Activity (Rattus norvegicus [5]): Dose-dependent effect; Activity (PBMC [6]): 1.61 nM; Activity (PBMC [7]): 4.71 nM; Activity (PBMC [8]): 8.17 nM; Activity (PBMC [9]): 6.2 nM
0.0729 µM,> 98 min,CCCCOc1nc(N)c2[nH]c(=O)n(Cc3ccc(C(=O)OC)cc3)c2n1,–
0.467 µM,> 98 min,CCCCOc1nc(N)c2[nH]c(=O)n(Cc3ccccc3CC(=O)OC)c2n1,–
0.609 µM,> 98 min,CCCCOc1nc(N)c2[nH]c(=O)n(Cc3ccccc3C(=O)OC)c2n1,–
0.0515 µM,> 98 min,CCCCOc1nc(N)c2[nH]c(=O)n(Cc3cccc(C(=O)OC)c3)c2n1,–
0.0637 µM,–,CCCCOc1nc(N)c2nc(O)n(Cc3ccccc3)c2n1,–

# Continued, compound first:
SMILES,EC50 (Toll-like receptor 7),half-life [1],other results
CCCCOc1nc(N)c2[nH]c(=O)n(Cc3cccc(CCC(=O)OC)c3)c2n1,0.0875 µM,> 98 min,–
CCCCOc1nc(N)c2[nH]c(=O)n(Cc3cccc(C(C)C(=O)OC)c3)c2n1 (stereo unspecified),0.075 µM,> 98 min,–
CCCCOc1nc(N)c2[nH]c(=O)n(Cc3ccc(CC(=O)OC)cc3)c2n1,0.0103 µM,21.9 min,–
COCCOc1nc(N)c2[nH]c(=O)n(Cc3ccccc3)c2n1,0.399 µM,–,–
CCCCOc1nc(N)c2[nH]c(=O)n(Cc3cccc(CC(=O)OCC)c3)c2n1,0.188 µM,9 min,–
CCCCOc1nc(N)c2[nH]c(=O)n(Cc3cccc(CC(=O)O)c3)c2n1,–,–,Activity (PBMC [4]): < 1.25 nM; Activity (PBMC [10]): 1.25 nM; Activity (PBMC [11]): 1.25 nM; Activity (PBMC [7]): < 1.25 nM; Activity (PBMC [8]): < 1.25 nM; Activity (PBMC [9]): < 1.25 nM
CCCCOc1nc(N)c2[nH]c(=O)n(Cc3ccc(F)c(CC(=O)OC)c3)c2n1,0.0257 µM,13.1 min,–
COCCOc1nc(N)c2[nH]c(=O)n(Cc3cccc(CC(=O)OC)c3)c2n1,0.312 µM,1.4 min,–
CCCCOc1nc(N)c2[nH]c(=O)n(Cc3cc(CC(=O)OC)ccc3OC)c2n1,0.108 µM,98 min,–
CCCCOc1nc(N)c2[nH]c(=O)n(Cc3ccc(OC)c(CC(=O)OC)c3)c2n1,0.0081 µM,> 98 min,–
CCOCc1nc2c(N)nc3ccccc3c2n1CC(C)(C)O [RESIQUIMOD],–,–,Activity (Rattus norvegicus [12]): Active; Activity (PBMC [4]): 7.26 nM; Activity (Rattus norvegicus [13]): Non-toxic; Activity (PBMC [6]): < 1.25 nM; Activity (PBMC [7]): 1.25 nM; Activity (PBMC [8]): 5.61 nM; Activity (PBMC [9]): 7.75 nM; Activity (Rattus norvegicus [14]): Toxic
